Published values of several laboratories.
Lines come from different studies, so protocols differ.
Sialidase-4: Sialidase-4 (Homo sapiens, UniProt Q8WWR8)
ALOX15: Polyunsaturated fatty acid lipoxygenase ALOX15 (ALOX15, Homo sapiens, UniProt P16050)
ache: Acetylcholinesterase (ache, Electrophorus electricus, UniProt O42275)

CN1CC[C@@]2(C)c3cc(OC(=O)Nc4ccccc4)ccc3N(C)[C@@H]12
IC50 (Aldehyde dehydrogenase 1A1 (ALDH1A1, Homo sapiens, UniProt P00352); enzyme activity; inhibitor; fluorescence): < 10 µM

CN(C(=O)CC(C)(C)C)[C@H]1[C@H]([C@H](O)[C@H](O)CO)OC(C(=O)O)=C[C@@H]1O
IC50 (Sialidase-4; enzyme activity; inhibitor): > 500 µM

CCCC[C@H]1C(=O)N(C)[C@@H](CCCC)C(=O)N[C@@H](CCCCNC(=O)CN2CCN(CC(=O)O)CCN(CC(=O)O)CC2)C(=O)N[C@H](C(=O)NCC(N)=O)CSCC(=O)N[C@@H](Cc2ccc(O)cc2)C(=O)N(C)[C@@H](C)C(=O)N[C@@H](CC(N)=O)C(=O)N2CCC[C@H]2C(=O)N[C@@H](Cc2c[nH]cn2)C(=O)N[C@@H](CCC(=O)O)C(=O)N2C[C@H](O)C[C@H]2C(=O)N[C@@H](Cc2c[nH]c3ccccc23)C(=O)N[C@@H](CO)C(=O)N[C@@H](Cc2cn(CC(=O)O)c3ccccc23)C(=O)N1C
IC50 (Programmed cell death 1 ligand 1 (CD274, Homo sapiens, UniProt Q9NZQ7); ligand displacement; radioligand): 0.00245 µM

CCN[C@H]1[C@H]([C@H](O)[C@H](O)CO)OC(C(=O)O)=C[C@@H]1O
IC50 (Sialidase-4; enzyme activity; inhibitor): > 500 µM

CCOC(=O)c1ccccc1-c1c2ccc(=O)cc-2oc2cc(OCCCNc3c(-c4ccc([N+](=O)[O-])cc4)nc4ccccn34)ccc12
IC50 (ALOX15; enzyme activity; inhibitor; absorbance): > 100 µM

CC(C)(C)CN[C@H]1[C@H]([C@H](O)[C@H](O)CO)OC(C(=O)O)=C[C@@H]1O
IC50 (Sialidase-4; enzyme activity; inhibitor): 40 µM

CCOC(=O)c1ccccc1-c1c2ccc(=O)cc-2oc2cc(OCCCNc3c(-c4ccc(OC(C)=O)cc4)nc4ccccn34)ccc12
IC50 (ALOX15; enzyme activity; inhibitor; absorbance): > 100 µM

O=C(N1CCC2(CC1)C[C@@H](CN1CCCCS1(=O)=O)CCO2)C1(c2ccccc2)CCCC1
IC50 (ATP-dependent RNA helicase DDX3X (DDX3X, Homo sapiens, UniProt O00571); ATPase activity; inhibitor): > 50 µM

CC(C)(C)NC(=O)N[C@H]1[C@H]([C@H](O)[C@H](O)CO)OC(C(=O)O)=C[C@@H]1O
IC50 (Sialidase-4; enzyme activity; inhibitor): > 500 µM

COc1ccc(/C=C/C(=O)N2CCCC(NC(=O)OC(C)(C)C)C2)cc1OC (centres unmarked)
IC50 (ache; enzyme activity; inhibitor; Ellman): > 50 µM

O=C(/C=C/c1ccc(OC(=O)N2CCCC2)cc1)NC1CCN(Cc2ccccc2)CC1
IC50 (ache; enzyme activity; inhibitor; Ellman): 4.5 µM

CCCCCCN[C@H]1[C@H]([C@H](O)[C@H](O)CO)OC(C(=O)O)=C[C@@H]1O
IC50 (Sialidase-4; enzyme activity; inhibitor): > 500 µM

Fc1ccc(-c2nnc(-c3ccc(OCc4cn(Cc5ccc(Cl)cc5)nn4)cc3)o2)cc1
IC50 (ache; enzyme activity; inhibitor; Ellman): > 100 µM

COc1cc(CCC(=O)N2CCC(Cc3ccccc3)CC2)ccc1OC(=O)N(c1ccccc1)c1ccccc1
IC50 (ache; enzyme activity; inhibitor; Ellman): 10.5 µM

CCOC(=O)c1ccccc1-c1c2ccc(=O)cc-2oc2cc(OCCCNc3c(-c4ccc5ccccc5c4)nc4ccccn34)ccc12
IC50 (ALOX15; enzyme activity; inhibitor; absorbance): > 100 µM

Fc1ccc(Cn2cc(COc3ccc(-c4nnc(-c5ccccc5)o4)cc3)nn2)cc1
IC50 (ache; enzyme activity; inhibitor; Ellman): > 100 µM

CCN(C)C(=O)Oc1ccc(CCC(=O)N2CCc3ccccc3C2)cc1OC
IC50 (ache; enzyme activity; inhibitor; Ellman): 10.6 µM
